Experimental data gathered from unrelated publications.
Target: Maternal embryonic leucine zipper kinase (MELK, Homo sapiens, UniProt Q14680)

Structure (SMILES) | observed | action | technique | tested at | quantity | value
C[C@H]1CC[C@H](n2c3cnccc3c3cnc(Nc4ccc5c(n4)CCN(C(=O)CO)C5)nc32)CC1 | cell-free assay | – | – | 1 µM | remaining signal | 24%
COc1ccc2oc(-c3ccc4nc(N)oc4c3)c/c(=N\c3ccccc3NC(=O)CCN)c2c1 | binding | – | – | 1 µM | remaining binding | 99%
CN1CCN(C(=O)c2ccc(NC(=O)Nc3ccc(N(C)c4ccnc(Nc5ccc(CS(C)(=O)=O)cc5)n4)cc3)cc2)CC1 | binding | – | – | 1 µM | remaining binding | 81%
C1=C/COCc2cc(ccc2OCCN2CCCC2)Nc2nccc(n2)-c2cccc(c2)COC/1 | binding | – | – | 0.1 µM | remaining binding | 84%
CO[C@@H]1[C@H](N(C)C(=O)c2ccccc2)C[C@H]2O[C@]1(C)n1c3ccccc3c3c4c(c5c6ccccc6n2c5c31)C(=O)NC4 | enzyme activity | inhibitor | – | 1 µM | inhibition | 60%
C#Cc1cc(-c2cc(Nc3nc(N[C@@H](C)c4ccc(F)cn4)ncc3Cl)n[nH]2)ccc1C=O | enzyme activity | inhibitor | – | 0.2 µM | inhibition | 34.3%
CC#CC(=O)N1CCC[C@H]1c1nc(-c2ccc(C(=O)Nc3ccccn3)cc2)c2c(N)nccn12 | enzyme activity | inhibitor | – | 1 µM | inhibition | 41%
CCCCC(=O)Nc1ccc(-c2ccc3ncn(CCC)c(=O)c3c2)cn1 | binding | – | competition with immobilised ligand | 0.5 µM | remaining binding | 86%
